This is an account of results in ChEMBL document CHEMBL4622976, “Development of pH/Glutathione-Responsive Theranostic Agents Activated by Glutathione S-Transferase π for Human Colon Cancer” (J Med Chem, 2020).

The structures appear in SMILES notation. Activity calls are given as the source filed them. The calls are words filed in the database; no cut-off is given here.

Data set [1] has as its system HT-29. Kind of data set: Antitumor activity against human HT-29 cells xenografted in nude BALB/c mouse assessed as reduction in tumor volume at 20 mg/kg, ip dosed every day for 21 days. The data set is classed as functional, organism-based.
Data set [2] is described as follows: Toxicity in BALB/c mouse xenografted with human hT-29 cells assessed as effect on body mass at 20 to 40 mg/kg, ip dosed every day for 21 days. The data set is classed as organism-based. Conditions: in vivo, 504 h. The procedure, abridged: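 Female BALB/c nude mice, 5-6 weeks old, inoculated subcutaneously with 1×10^6 HT29 cells. At tumor volume 100 mm³, animals randomized to compound or saline, given intraperitoneally every day for 21 days. Body weight recorded every three days; animals euthanized at 20% weight loss. Tumor volume = ½(L×W²) from caliper measurements; tumors excised and weighed at the end.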

Data set [3] is described as follows: Drug metabolism assessed as GSTpi (unknown origin) mediated compound fluorescence activation at 1 uM in presence of 50 uM H2O2 by HPLC analysis. The data set is classed as ADME. The following applies: human.
A short description of data set [4]: Toxicity in ICR mouse assessed as induction of animal survival rate at 300 mg/kg, ip measured after 14 days. The class given is organism-based. Conditions: in vivo. The gist of the method:
(§1)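 Female ICR mice, randomised, n = 10 per group. Single intraperitoneal dose of 240.0, 300.0, 375.0, 468.8 or 585.9 mg/kg, or vehicle. Deaths recorded at 1 h, 4 h, days 1–4 and days 5–14. Body weight, drinking, eating and activity observed over 14 days. Survival percentage taken on day 14; LD50 derived from the dose–mortality data.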

The test system of data set [5] is HT-29. The experiment in a line: Induction of apoptosis in human HT-29 cells assessed as increase in Bax protein level incubated for 72 hrs by Western blot analysis. The data set is classed as functional, cell-based. The procedure, abridged:
(§2)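 HT29 cells (1.5×10^5/mL) were treated for 72 h and lysed. Lysate (0.05 mg/lane) was run on 12% SDS-PAGE and transferred to nitrocellulose. After blocking in 5% non-fat milk, blots were probed for Bax, Bcl-2, cleaved caspase-3, cleaved PARP, LC3, p62 and beclin-1. Levels were normalised to β-actin, and means ± SD taken from three independent assays.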
For orientation: In western blotting, separated proteins are transferred to a membrane and probed.

A short description of data set [6]: Drug metabolism assessed as GSTpi (unknown origin) mediated compound fluorescence activation at 1 uM in presence of 100 uM serine by HPLC analysis. The following applies: human. The data set is classed as ADME. The gist of the method:
(§3)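 Selectivity test: compound (1 µM) with catalytic GSTπ and each analyte in water with 1% (v/v) DMSO at pH 4.0, 37 °C for 0.5 h. Analytes were cations at 1 mM; amino acids, vitamin C, Na2S and GSH at 100 µM. Readout was fluorescence emission spectra (excitation 440 nm, recorded 450–650 nm).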

Data set [7] in a line: Toxicity in ICR mouse assessed as induction of abnormality in drinking behavior at 240 mg/kg, ip for 14 days. Conditions: in vivo, 336 h. The data set is classed as organism-based. The procedure, abridged:
(§4)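 Female ICR mice (n = 10 per group) given a single intraperitoneal dose at 240.0, 300.0, 375.0, 468.8 or 585.9 mg/kg, or vehicle. Deaths recorded at 1 h, 4 h and daily through day 14. Body weight, drinking, eating and activity observed for abnormality; LD50 derived from mortality.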

Data set [8] can be described thus: Toxicity in ICR mouse assessed as induction of animal death at 240 to 300 mg/kg, ip measured after 4 days. Conditions: in vivo, 96 h. The data set is classed as organism-based. The gist of the method: as §1
Data set [9] has as its system HT-29. Kind of data set: Induction of apoptosis in human HT-29 cells assessed as increase in cleaved caspase-3 protein level incubated for 72 hrs by Western blot analysis. The data set is classed as functional, cell-based. The procedure, abridged: as §2
The nature of data set [10]: Drug metabolism assessed as GSTpi (unknown origin) mediated compound fluorescence activation at 1 uM in presence of 1 mM Mg2+ by HPLC analysis. The data set is classed as ADME. The following applies: human. The procedure, abridged: as §3
Data set [11] in a line: Drug metabolism assessed as GSTpi (unknown origin) mediated 1-(3,4,5-trimethoxyphenyl)-9H-pyrido[3,4-b]indol-3-amine formation at 40 uM in presence of 0.8 mM GSH by HPLC analysis. The data set is classed as ADME. The following applies: human. The gist of the method: (§5)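 HPLC measurement of amine release after incubating compound (40 µM) with GSH (0.8 mM) and GSTπ or GSTα at 0.03 µg/ml.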

A short description of data set [12]: Drug metabolism assessed as GSTpi (unknown origin) mediated compound fluorescence activation at 1 uM in presence of 100 uM glutamate by HPLC analysis. The data set is classed as ADME. The following applies: human. The procedure, abridged: as §3
Data set [13] can be described thus: Drug metabolism assessed as GSTalpha (unknown origin) mediated 1-(3,4,5-trimethoxyphenyl)-9H-pyrido[3,4-b]indol-3-amine formation at 40 uM in presence of 0.8 mM GSH by HPLC analysis. The data set is classed as ADME. The following applies: human. The gist of the method: as §5
Data set [14] has as its system HT-29. The experiment in a line: Antitumor activity against human HT-29 cells xenografted in nude BALB/c mouse assessed as reduction in tumor weight at 40 mg/kg, ip dosed every day for 21 days relative to control. The data set is classed as functional. Set-up: scale not given: the % may be the effect or the level left.
Data set [15] is described as follows: Antiproliferative activity against rat 9L-2 cells by MTT assay. The data set is classed as functional, cell-based. The gist of the method:
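MTT assay. Cells were grown in DMEM/RPMI 1640 with 10% FBS, penicillin and streptomycin at 37 °C under 5% CO2. After a PBS wash, cells got 0.5 mg/mL MTT for 3 h at 37 °C. Formazan was dissolved in DMSO and absorbance read at 570 nm. Inhibition was expressed as a percentage and IC50 calculated. Means ± SD come from three separate experiments.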
For orientation: Tetrazolium dyes change colour on reduction, which living cells bring about.

Data set [16] can be described thus: Toxicity in ICR mouse assessed as induction of abnormality in general activity behavior at 240 mg/kg, ip for 14 days. The class given is organism-based. The following applies: in vivo, 336 h. The gist of the method:
as §4

Data set [17] is described as follows: Drug uptake in human HT-29 cells at 1 uM measured within 10 mins by confocal fluorescence microscopy. Conditions: ht-29, 10 min. The data set is classed as ADME, cell-based. The gist of the method:
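Cells were seeded at 2×10^5 in glass-bottom dishes and allowed to attach. Medium was then replaced with DMEM containing 1 µM compound. Confocal images were taken every minute for 60 min with a 40× water objective, 405 nm laser and 480–530 nm filter. Intracellular fluorescence intensity was quantified.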

Data set [18] has as its system HT-29. The experiment in a line: Induction of apoptosis in human HT-29 cells at 2.5 uM incubated for 72 hrs by FITC-AnnexinV/PI staining based flow cytometry relative to control. The data set is classed as functional. The gist of the method:
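HT29 cells were cultured 12 h, then exposed to compound (0.4, 1.0, 2.5 µM) or vehicle for 72 h. Harvested cells were stained with Annexin V and PI, and apoptotic cell percentages measured by flow cytometry. Means ± SD come from three separate experiments.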
In general terms: Flow cytometry measures light scatter and fluorescence of single cells or particles in a stream.

Data set [19] in a line: Toxicity in ICR mouse assessed as induction of abnormality in body weight level at 240 mg/kg, ip for 14 days. The data set is classed as organism-based. The following applies: in vivo, 336 h. The procedure, abridged: as §4
Data set [20] in a line: Toxicity in ICR mouse assessed as induction of animal survival rate at 240 mg/kg, ip measured after 14 days. The following applies: in vivo. The data set is classed as organism-based. The procedure, abridged:
as §1

Data set [21] in a line: Drug metabolism assessed as GSTpi (unknown origin) mediated compound fluorescence activation at 1 uM in presence of 1 mM Zn2+ by HPLC analysis. The following applies: human. The data set is classed as ADME. The procedure, abridged: as §3
Data set [22] has as its system HT-29. The experiment in a line: Antitumor activity against human HT-29 cells xenografted in nude BALB/c mouse assessed as reduction in tumor volume at 40 mg/kg, ip dosed every day for 21 days. The data set is classed as functional, organism-based.
Data set [23] has as its system HT-29. The experiment in a line: Induction of autophagy in human HT-29 cells assessed as increase in Beclin-1 protein level incubated for 72 hrs by Western blot analysis. The class given is functional, cell-based. The gist of the method:
as §2

Data set [24] can be described thus: Drug metabolism assessed as GSTpi (unknown origin) mediated compound fluorescence activation at 1 uM in presence of 100 uM arginine by HPLC analysis. The class given is ADME. Conditions: human. The gist of the method: as §3

With `COc1cc(-c2nc(NC(=O)OCC3=CCCCC3=O)cc3c2[nH]c2ccccc23)cc(OC)c1OC`, the outcome in the data set with HT-29 [1] and with HT-29 [22] was Active. Moreover, the Activity entry in [2] is “Non-Toxic”; in the data set with HT-29 [5], “Dose-dependent effect”; in data set [7], “Non-Toxic”; in data set [8], “Non-Toxic”; in the data set with HT-29 [9], “Dose-dependent effect”; in the data set on HT-29 [14], 67.7%. For the same molecule, the Activity result in data set [16] is “Non-Toxic”; in the data set with HT-29 [18], 52.3%; in data set [19] it was “Non-Toxic”; with HT-29 [23], “Dose-dependent effect”. In addition, the Drug metabolism result in data set [3] is “Metabolite_Notdetected”; in [6], “Metabolite_Notdetected”; in [10], “Metabolite_Notdetected”; in data set [11], “Metabolite_Detected”; in data set [12], “Metabolite_Notdetected”; in data set [13], “Metabolite_Notdetected”. Also, the Drug metabolism result in data set [21] and in data set [24] was “Metabolite_Notdetected” throughout. Moreover, the survival at 336 h in data set [4] and in [20] was 100% each time. 4.32 µM corresponded to half-maximal inhibition in [15] (IC50). For the same molecule, in data set [17], the Drug uptake result is “Active”.

The IC50 is the concentration needed to halve the response being measured.
